Measured values taken from ChEMBL document CHEMBL3046951, “Volatile constituents from the leaves of Callicarpa japonica Thunb. and their antibacterial activities” (2004).

Legend:
Type in all cases: functional
[1] = system: Salmonella typhimurium; experiment: Antimicrobial activity against Salmonella enterica subsp. enterica serovar Typhimurium ATCC 14028 assessed as growth inhibition rate at 24 mg/l after 72 hr by spectrophotometry; settings: ATCC 14028, 72 h, read-out: GI
Method in brief: (§1)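 Salmonella Typhimurium ATCC 14028 grown in nutrient broth at 30 °C, precultured 24 h, then subcultured 1:100 for 18 h before testing. Single volatile compounds (>95% pure) were added. OD was read every 24 h over 72 h in a Bioscreen C, with 10% Tween 80 as the comparison control.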

[2] = system: Salmonella typhimurium; experiment: Antimicrobial activity against Salmonella enterica subsp. enterica serovar Typhimurium ATCC 14028 assessed as growth inhibition rate at 2.4 mg/l after 72 hr by spectrophotometry; settings: ATCC 14028, 72 h, read-out: GI; method in brief: as §1
[3] = system: Salmonella typhimurium; experiment: Antimicrobial activity against Salmonella enterica subsp. enterica serovar Typhimurium ATCC 14028 assessed as growth inhibition rate at 0.24 mg/l after 72 hr by spectrophotometry; settings: ATCC 14028, 72 h, read-out: GI; method in brief: as §1
[4] = system: Salmonella typhimurium; experiment: Antimicrobial activity against Salmonella enterica subsp. enterica serovar Typhimurium ATCC 14028 assessed as growth inhibition rate at 0.03 mg/l after 72 hr by spectrophotometry; settings: ATCC 14028, 72 h, read-out: GI; method in brief: as §1
[5] = system: Bacillus cereus; experiment: Antimicrobial activity against Bacillus cereus ATCC 11778 assessed as growth inhibition rate at 24 mg/l after 72 hr by spectrophotometry; settings: ATCC 11778, 72 h, read-out: GI
Method in brief: (§2)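 Pure volatile compounds (purity >95%; one at 90%) were tested against B. cereus ATCC 11778. The strain was grown at 30 °C in nutrient broth for 24 h, then subcultured for 18 h. Optical density was read in a Bioscreen C every 24 h for 72 h, with 10% Tween 80 as the control.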

[6] = system: Bacillus cereus; experiment: Antimicrobial activity against Bacillus cereus ATCC 11778 assessed as growth inhibition rate at 2.4 mg/l after 72 hr by spectrophotometry; settings: ATCC 11778, 72 h, read-out: GI; method in brief: as §2
[7] = system: Bacillus cereus; experiment: Antimicrobial activity against Bacillus cereus ATCC 11778 assessed as growth inhibition rate at 0.24 mg/l after 72 hr by spectrophotometry; settings: ATCC 11778, 72 h, read-out: GI; method in brief: as §2
[8] = system: Bacillus cereus; experiment: Antimicrobial activity against Bacillus cereus ATCC 11778 assessed as growth inhibition rate at 0.03 mg/l after 72 hr by spectrophotometry; settings: ATCC 11778, 72 h, read-out: GI; method in brief: as §2
[9] = system: Bacillus cereus; experiment: Antimicrobial activity against Bacillus cereus ATCC 11778 assessed as growth inhibition rate at 1.2 mg/l after 72 hr by spectrophotometry; settings: ATCC 11778, 72 h, read-out: GI
Method in brief: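 Pure volatile compounds (>95% purity; 2,4-heptadienal 90%) identified in the leaf extract were tested against B. cereus ATCC 11778 in nutrient broth at 30 °C. The inoculum was grown 24 h, then subcultured (0.1 mL into 9.9 mL) for 18 h. Optical density was read in a Bioscreen C every 24 h for 72 h against a 10% Tween 80 control.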

[10] = system: Staphylococcus aureus; experiment: Antimicrobial activity against Staphylococcus aureus ATCC 25923 assessed as growth inhibition rate at 1.2 mg/l after 72 hr by spectrophotometry; settings: ATCC 25923, 72 h, read-out: GI
Method in brief: (§3)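 Authentic volatiles (>95% purity; 2,4-heptadienal 90%) tested against 18 h subcultures. Growth media: E. coli O157:H7 and S. aureus in tryptic soy broth at 37 °C; L. monocytogenes in tryptic soy broth at 30 °C; V. parahaemolyticus in tryptic soy broth + 3% NaCl at 37 °C; S. typhimurium in nutrient broth at 30 °C. Bioscreen C OD every 24 h for 72 h versus 10% Tween 80 control.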

[11] = system: Listeria monocytogenes; experiment: Antimicrobial activity against Listeria monocytogenes ATCC 19111 assessed as growth inhibition rate at 12 mg/l after 72 hr by spectrophotometry; settings: ATCC 19111, 72 h, read-out: GI
Method in brief: (§4)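 L. monocytogenes was grown at 30 °C in tryptic soy broth, subcultured for 18 h, and exposed to pure volatile compounds (>95% purity). Growth was followed by Bioscreen C optical density every 24 h for 72 h against a 10% Tween 80 control.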

[12] = system: Escherichia coli; experiment: Antimicrobial activity against Escherichia coli O157:H7 ATCC 43894 assessed as growth inhibition rate at 24 mg/l after 72 hr by spectrophotometry; settings: O157:H7 ATCC 43894, 72 h, read-out: GI
[13] = system: Escherichia coli; experiment: Antimicrobial activity against Escherichia coli O157:H7 ATCC 43894 assessed as growth inhibition rate at 2.4 mg/l after 72 hr by spectrophotometry; settings: O157:H7 ATCC 43894, 72 h, read-out: GI
[14] = system: Escherichia coli; experiment: Antimicrobial activity against Escherichia coli O157:H7 ATCC 43894 assessed as growth inhibition rate at 0.24 mg/l after 72 hr by spectrophotometry; settings: O157:H7 ATCC 43894, 72 h, read-out: GI
[15] = system: Escherichia coli; experiment: Antimicrobial activity against Escherichia coli O157:H7 ATCC 43894 assessed as growth inhibition rate at 0.03 mg/l after 72 hr by spectrophotometry; settings: O157:H7 ATCC 43894, 72 h, read-out: GI
[16] = system: Staphylococcus aureus; experiment: Antimicrobial activity against Staphylococcus aureus ATCC 25923 assessed as growth inhibition rate at 0.24 mg/l after 72 hr by spectrophotometry; settings: ATCC 25923, 72 h, read-out: GI
[17] = system: Staphylococcus aureus; experiment: Antimicrobial activity against Staphylococcus aureus ATCC 25923 assessed as growth inhibition rate at 0.03 mg/l after 72 hr by spectrophotometry; settings: ATCC 25923, 72 h, read-out: GI
[18] = system: Vibrio parahaemolyticus; experiment: Antimicrobial activity against Vibrio parahaemolyticus ATCC 33844 assessed as growth inhibition rate at 12 mg/l after 72 hr by spectrophotometry; settings: ATCC 33844, 72 h, read-out: GI
[19] = system: Staphylococcus aureus; experiment: Antimicrobial activity against Staphylococcus aureus ATCC 25923 assessed as growth inhibition rate at 24 mg/l after 72 hr by spectrophotometry; settings: ATCC 25923, 72 h, read-out: GI
[20] = system: Staphylococcus aureus; experiment: Antimicrobial activity against Staphylococcus aureus ATCC 25923 assessed as growth inhibition rate at 2.4 mg/l after 72 hr by spectrophotometry; settings: ATCC 25923, 72 h, read-out: GI
[21] = system: Vibrio parahaemolyticus; experiment: Antimicrobial activity against Vibrio parahaemolyticus ATCC 33844 assessed as growth inhibition rate at 1.2 mg/l after 72 hr by spectrophotometry; settings: ATCC 33844, 72 h, read-out: GI; method in brief: as §3
[22] = system: Salmonella typhimurium; experiment: Antimicrobial activity against Salmonella enterica subsp. enterica serovar Typhimurium ATCC 14028 assessed as growth inhibition rate at 12 mg/l after 72 hr by spectrophotometry; settings: ATCC 14028, 72 h, read-out: GI; method in brief: as §1
[23] = system: Listeria monocytogenes; experiment: Antimicrobial activity against Listeria monocytogenes ATCC 19111 assessed as growth inhibition rate at 1.2 mg/l after 72 hr by spectrophotometry; settings: ATCC 19111, 72 h, read-out: GI; method in brief: as §3
[24] = system: Escherichia coli; experiment: Antimicrobial activity against Escherichia coli O157:H7 ATCC 43894 assessed as growth inhibition rate at 12 mg/l after 72 hr by spectrophotometry; settings: O157:H7 ATCC 43894, 72 h, read-out: GI
[25] = system: Escherichia coli; experiment: Antimicrobial activity against Escherichia coli O157:H7 ATCC 43894 assessed as growth inhibition rate at 1.2 mg/l after 72 hr by spectrophotometry; settings: O157:H7 ATCC 43894, 72 h, read-out: GI
[26] = system: Staphylococcus aureus; experiment: Antimicrobial activity against Staphylococcus aureus ATCC 25923 assessed as growth inhibition rate at 12 mg/l after 72 hr by spectrophotometry; settings: ATCC 25923, 72 h, read-out: GI
[27] = system: Listeria monocytogenes; experiment: Antimicrobial activity against Listeria monocytogenes ATCC 19111 assessed as growth inhibition rate at 24 mg/l after 72 hr by spectrophotometry; settings: ATCC 19111, 72 h, read-out: GI; method in brief: as §4
[28] = system: Listeria monocytogenes; experiment: Antimicrobial activity against Listeria monocytogenes ATCC 19111 assessed as growth inhibition rate at 2.4 mg/l after 72 hr by spectrophotometry; settings: ATCC 19111, 72 h, read-out: GI; method in brief: as §4
[29] = system: Listeria monocytogenes; experiment: Antimicrobial activity against Listeria monocytogenes ATCC 19111 assessed as growth inhibition rate at 0.24 mg/l after 72 hr by spectrophotometry; settings: ATCC 19111, 72 h, read-out: GI; method in brief: as §4
[30] = system: Listeria monocytogenes; experiment: Antimicrobial activity against Listeria monocytogenes ATCC 19111 assessed as growth inhibition rate at 0.03 mg/l after 72 hr by spectrophotometry; settings: ATCC 19111, 72 h, read-out: GI; method in brief: as §4
[31] = system: Vibrio parahaemolyticus; experiment: Antimicrobial activity against Vibrio parahaemolyticus ATCC 33844 assessed as growth inhibition rate at 24 mg/l after 72 hr by spectrophotometry; settings: ATCC 33844, 72 h, read-out: GI
[32] = system: Vibrio parahaemolyticus; experiment: Antimicrobial activity against Vibrio parahaemolyticus ATCC 33844 assessed as growth inhibition rate at 2.4 mg/l after 72 hr by spectrophotometry; settings: ATCC 33844, 72 h, read-out: GI
[33] = system: Vibrio parahaemolyticus; experiment: Antimicrobial activity against Vibrio parahaemolyticus ATCC 33844 assessed as growth inhibition rate at 0.24 mg/l after 72 hr by spectrophotometry; settings: ATCC 33844, 72 h, read-out: GI
[34] = system: Vibrio parahaemolyticus; experiment: Antimicrobial activity against Vibrio parahaemolyticus ATCC 33844 assessed as growth inhibition rate at 0.03 mg/l after 72 hr by spectrophotometry; settings: ATCC 33844, 72 h, read-out: GI
[35] = system: Salmonella typhimurium; experiment: Antimicrobial activity against Salmonella enterica subsp. enterica serovar Typhimurium ATCC 14028 assessed as growth inhibition rate at 1.2 mg/l after 72 hr by spectrophotometry; settings: ATCC 14028, 72 h, read-out: GI; method in brief: as §3
[36] = system: Bacillus cereus; experiment: Antimicrobial activity against Bacillus cereus ATCC 11778 assessed as growth inhibition rate at 12 mg/l after 72 hr by spectrophotometry; settings: ATCC 11778, 72 h, read-out: GI; method in brief: as §2

Compound: C[C@@H]1CC[C@@H]2[C@@H]1[C@H]1[C@@H](CC[C@]2(C)O)C1(C)C [(-)-EPIGLOBULOL]
- inhibition of growth at 24 µg/mL [1]: 58.1%
- inhibition of growth at 2.4 µg/mL [2]: 4.9%
- inhibition of growth at 0.24 µg/mL [3]: 3.9%
- inhibition of growth at 0.03 µg/mL [4]: 2.2%
- inhibition of growth at 24 µg/mL [5]: 95.7%
- inhibition of growth at 2.4 µg/mL [6]: 18.6%
- inhibition of growth at 0.24 µg/mL [7]: 8.2%
- inhibition of growth at 0.03 µg/mL [8]: 0.6%
- inhibition of growth at 1.2 µg/mL [9]: 13.9%
- inhibition of growth at 1.2 µg/mL [10]: 5.8%
- inhibition of growth at 12 µg/mL [11]: 92%
- inhibition of growth at 24 µg/mL [12]: 26.3%
- inhibition of growth at 2.4 µg/mL [13]: 2.1%
- inhibition of growth at 0.24 µg/mL [14]: 0.7%
- inhibition of growth at 0.03 µg/mL [15]: 0.3%
- inhibition of growth at 0.24 µg/mL [16]: 2.6%
- inhibition of growth at 0.03 µg/mL [17]: 1.7%
- inhibition of growth at 12 µg/mL [18]: 61.2%
- inhibition of growth at 24 µg/mL [19]: 99.6%
- inhibition of growth at 2.4 µg/mL [20]: 5.9%
- inhibition of growth at 1.2 µg/mL [21]: 11.1%
- inhibition of growth at 12 µg/mL [22]: 39.1%
- inhibition of growth at 1.2 µg/mL [23]: 8.2%
- inhibition of growth at 12 µg/mL [24]: 22.6%
- inhibition of growth at 1.2 µg/mL [25]: 0.9%
- inhibition of growth at 12 µg/mL [26]: 99.4%
- inhibition of growth at 24 µg/mL [27]: 94.3%
- inhibition of growth at 2.4 µg/mL [28]: 10.1%
- inhibition of growth at 0.24 µg/mL [29]: 6.1%
- inhibition of growth at 0.03 µg/mL [30]: 5.8%
- inhibition of growth at 24 µg/mL [31]: 65.8%
- inhibition of growth at 2.4 µg/mL [32]: 11.7%
- inhibition of growth at 0.24 µg/mL [33]: 11.4%
- inhibition of growth at 0.03 µg/mL [34]: 3.1%
- inhibition of growth at 1.2 µg/mL [35]: 4.4%
- inhibition of growth at 12 µg/mL [36]: 63.6%
